From ChEMBL document CHEMBL2375246, “In silico identification of poly(ADP-ribose)polymerase-1 inhibitors and their chemosensitizing effects against cisplatin-resistant human gastric cancer cells” (Bioorg Med Chem Lett, 2013)
pIC50: −log10 of the molar value. Calls of active or inactive are those of the source. No cut-off for these calls is given here.

Experiments:
[1] = molecular target: Poly [ADP-ribose] polymerase 1 (Homo sapiens, UniProt P09874); assay: Inhibition of PARP1 (unknown origin) after 15 mins by fluorometric analysis
[2] = tested on: YCC-3/D; assay: Potentiation of cisplatin-induced cytotoxicity against human YCC-3/D cells assessed as reduction in cisplatin IC50 at 50 uM co-treated with cisplatin after 36 hrs by MTS assay; assay type: functional, cell-based
[3] = Cytotoxicity against human YCC-3 cells after 36 hrs by MTS assay; assay type: cell-based; conditions: YCC-3, 36 h
How it was run: (§1)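 Cells (YCC-3 parent, or YCC-3/D cisplatin-resistant line kept at 2.5 µg/mL cisplatin) seeded at 5000 cells/well, incubated overnight at 37 °C/5% CO2, then exposed to compound for 36 h. Medium replaced with MTS-containing medium for 2 h at 37 °C, absorbance read at 490 nm. Triplicate; IC50 taken from plot of % growth inhibition vs concentration.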

[4] = Cytotoxicity against human YCC-3/D cells after 36 hrs by MTS assay; assay type: cell-based; how it was run: as §1
[5] = tested on: YCC-3/D; assay: Potentiation of cisplatin-induced cytotoxicity against human YCC-3/D cells assessed as reduction in cisplatin IC50 at 50 uM incubated for 8 hrs prior to cisplatin-addition measured after 36 hrs by MTS assay; assay type: functional, cell-based
How it was run: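 Pretreatment format: cells seeded at 2500 cells/well, incubated overnight at 37 °C/5% CO2, exposed to PARP-1 inhibitor at 50 µM for 8 h. Inhibitor medium removed, cisplatin added over a concentration series for 36 h. MTS added for 2 h at 37 °C, absorbance read at 490 nm. Triplicate; cisplatin IC50 from % growth inhibition vs cisplatin concentration.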

[6] = tested on: YCC-3; assay: Potentiation of cisplatin-induced cytotoxicity against human YCC-3 cells assessed as reduction in cisplatin IC50 at 50 uM incubated for 8 hrs prior to cisplatin-addition measured after 36 hrs by MTS assay; assay type: functional, cell-based

Sequence of Poly [ADP-ribose] polymerase 1 (P09874 whole entry): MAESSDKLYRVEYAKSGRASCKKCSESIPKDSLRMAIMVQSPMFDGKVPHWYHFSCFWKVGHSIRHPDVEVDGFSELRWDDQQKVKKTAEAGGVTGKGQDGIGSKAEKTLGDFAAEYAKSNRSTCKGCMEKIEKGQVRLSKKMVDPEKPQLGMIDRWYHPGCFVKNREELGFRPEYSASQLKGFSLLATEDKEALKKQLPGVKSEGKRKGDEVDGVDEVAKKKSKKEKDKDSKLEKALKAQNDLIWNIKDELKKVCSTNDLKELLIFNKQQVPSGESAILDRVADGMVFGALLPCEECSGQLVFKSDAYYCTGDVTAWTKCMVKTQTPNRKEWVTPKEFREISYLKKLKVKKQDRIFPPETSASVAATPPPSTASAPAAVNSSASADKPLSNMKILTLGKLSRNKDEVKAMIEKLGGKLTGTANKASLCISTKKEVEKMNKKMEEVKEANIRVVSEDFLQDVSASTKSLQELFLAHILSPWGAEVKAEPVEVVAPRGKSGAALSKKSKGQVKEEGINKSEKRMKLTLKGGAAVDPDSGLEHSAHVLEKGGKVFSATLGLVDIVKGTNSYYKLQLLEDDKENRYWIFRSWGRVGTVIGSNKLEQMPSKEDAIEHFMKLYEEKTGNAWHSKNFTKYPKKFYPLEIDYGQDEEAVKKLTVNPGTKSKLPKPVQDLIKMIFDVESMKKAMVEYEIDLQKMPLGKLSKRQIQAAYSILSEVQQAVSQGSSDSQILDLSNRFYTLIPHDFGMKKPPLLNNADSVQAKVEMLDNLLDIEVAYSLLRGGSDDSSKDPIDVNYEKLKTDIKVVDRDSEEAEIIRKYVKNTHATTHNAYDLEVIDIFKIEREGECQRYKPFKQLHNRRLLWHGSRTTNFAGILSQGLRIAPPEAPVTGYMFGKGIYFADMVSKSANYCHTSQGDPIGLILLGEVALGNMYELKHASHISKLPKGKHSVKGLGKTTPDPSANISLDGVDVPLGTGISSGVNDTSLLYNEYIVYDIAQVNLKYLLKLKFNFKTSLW

| SMILES | pIC50 [1] | Activity [2] | pIC50 [3] | pIC50 [4] | Activity [5] | Activity [6] |
| --- | --- | --- | --- | --- | --- | --- |
| CCCCc1nc2ccccc2c(=O)[nH]1 | 5.05 |  |  |  |  |  |
| O=c1[nH]c(CCCN2CC=C(c3ccc(F)cc3)CC2)nc2ccccc12 | 6.52 |  |  |  |  |  |
| O=c1[nH]c(CCCN2CCN(c3cccc(Cl)c3)CC2)nc2ccccc12 | 6.00 |  |  |  |  |  |

The remaining compounds from weak to strong by pIC50 [1], led by results:

| pIC50 [1] | SMILES | Activity [2] | pIC50 [3] | pIC50 [4] | Activity [5] | Activity [6] |
| --- | --- | --- | --- | --- | --- | --- |
| 6.41 | O=c1[nH]c(CCCN2CCC(c3ccc(Cl)cc3)CC2)nc2ccccc12 |  |  |  |  |  |
| 6.72 | COc1ccccc1N1CCN(CCCc2nc3ccccc3c(=O)[nH]2)CC1 |  |  |  |  |  |
| 7.10 | O=c1[nH]c(CCCN2CCC(c3ccccc3)CC2)nc2ccccc12 | inactive | 3.90 | 4.02 | Active | inactive |
| 7.11 | O=c1[nH]c(CCCN2CCN(c3ccc(F)cc3)CC2)nc2ccccc12 | inactive | < 3.70 | < 3.70 | Active | inactive |
